Consider 1 molecule from PMC9579399 (Clinical and Translational Science, 2022).

For the series, the system named is healthy Chinese male subjects. Description: Safety evaluation. The class given is in vivo, human. To be noted: n = 49 per group. An outline of the steps:
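AEs recorded throughout the study by investigators, including laboratory tests (hematology, biochemistry, urinalysis), vital signs, physical exams, 12-lead ECG and injection site reactions. Subjects with AEs followed until return to normal or baseline. Incidence calculated as subjects with at least one AE divided by total subjects.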

`CCCCCCCCCCCCCCCC(=O)N[C@@H](CCC(=O)NCCCC[C@H](NC(=O)[C@H](C)NC(=O)[C@H](C)NC(=O)[C@H](CCC(N)=O)NC(=O)CNC(=O)[C@H](CCC(=O)O)NC(=O)[C@H](CC(C)C)NC(=O)[C@H](Cc1ccc(O)cc1)NC(=O)[C@H](CO)NC(=O)[C@H](CO)NC(=O)[C@@H](NC(=O)[C@H](CC(=O)O)NC(=O)[C@H](CO)NC(=O)[C@@H](NC(=O)[C@H](Cc1ccccc1)NC(=O)[C@@H](NC(=O)CNC(=O)[C@H](CCC(=O)O)NC(=O)[C@H](C)NC(=O)[C@@H](N)Cc1cnc[nH]1)[C@@H](C)O)[C@@H](C)O)C(C)C)C(=O)N[C@@H](CCC(=O)O)C(=O)N[C@@H](Cc1ccccc1)C(=O)N[C@H](C(=O)N[C@@H](C)C(=O)N[C@@H](Cc1c[nH]c2ccccc12)C(=O)N[C@@H](CC(C)C)C(=O)N[C@H](C(=O)N[C@@H](CCCNC(=N)N)C(=O)NCC(=O)N[C@@H](CCCNC(=N)N)C(=O)NCC(=O)O)C(C)C)[C@@H](C)CC)C(=O)O` [Victoza, Liraglutide]: the “incidence of AEs” value (percentage of subjects with at least one AE) was determined as 32.7%. Where the note is “percentage of subjects with at least one TRAE”, the “incidence of TRAEs” value is given as 24.5%. Moreover, under “single 0.6 mg s.c.”, the “Number of events (AEs)” value is reported as 19 and the “Number of events (TRAEs)” value is reported as 12.
